Experimental data from ChEMBL document CHEMBL2010780, “Pyridine Carboxamides: Potent Palm Site Inhibitors of HCV NS5B Polymerase” (ACS Med Chem Lett, 2010).
Calls of active or inactive are those of the source. The calls are words filed in the database; no cut-off is given here.

Tests used:
[1] = Inhibition of Hepatitis C virus genotype 1b Con1 NS5B Cdelta21 polymerase assessed as incorporation of [33P]-CTP into heteropolymer RNA template after 2 hrs; set-up: species or system Hepacivirus hominis; conditions: Con1, 2 h
In short: (§1)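 Each value is the mean of duplicate experiments run on two separate weighings of compound.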

Hepatitis C virus [2] = experiment: Antiviral activity against Hepatitis C virus genotype 1b Con1 infected in human HuH7 cells assessed as inhibition of viral RNA replication after 3 by real time PCR analysis; assay type: functional, organism-based, Hepacivirus hominis, Huh-7; in short: as §1
[3] = Cytotoxicity against human HuH7 cells after 3 days by MTS assay; assay type: cell-based, Huh-7; in short: as §1
Hepatitis C virus [4] = experiment: Ratio of IC50 for Hepatitis C virus genotype 1b Con1 NS5B Cdelta21 polymerase palm site 2 C316N mutant to IC50 for Hepatitis C virus genotype 1b Con1 NS5B Cdelta21 polymerase; set-up: species or system Hepacivirus hominis
Hepatitis C virus [5] = experiment: Ratio of IC50 for Hepatitis C virus genotype 1b Con1 NS5B Cdelta21 polymerase palm site 2 C316Y mutant to IC50 for Hepatitis C virus genotype 1b Con1 NS5B Cdelta21 polymerase; set-up: species or system Hepacivirus hominis
Hepatitis C virus [6] = experiment: Ratio of IC50 for Hepatitis C virus genotype 1b Con1 NS5B Cdelta21 polymerase palm site 1 M414T mutant to IC50 for Hepatitis C virus genotype 1b Con1 NS5B Cdelta21 polymerase; set-up: species or system Hepacivirus hominis
Hepatitis C virus [7] = experiment: Ratio of IC50 for Hepatitis C virus genotype 1b Con1 NS5B Cdelta21 polymerase palm site 1 G554D mutant to IC50 for Hepatitis C virus genotype 1b Con1 NS5B Cdelta21 polymerase; set-up: species or system Hepacivirus hominis
Hepatitis C virus [8] = experiment: Ratio of IC50 for Hepatitis C virus genotype 1b Con1 NS5B Cdelta21 polymerase thumb site 2 M423T mutant to IC50 for Hepatitis C virus genotype 1b Con1 NS5B Cdelta21 polymerase; set-up: species or system Hepacivirus hominis
Hepatitis C virus [9] = experiment: Ratio of IC50 for Hepatitis C virus genotype 1b Con1 NS5B Cdelta21 polymerase thumb site 1 P495L mutant to IC50 for Hepatitis C virus genotype 1b Con1 NS5B Cdelta21 polymerase; set-up: species or system Hepacivirus hominis
Hepacivirus hominis [10] = experiment: Ratio of IC50 for Hepatitis C virus subtype 1b BK NS5B Cdelta21 polymerase to IC50 for Hepatitis C virus genotype 1b Con1 NS5B Cdelta21 polymerase
Hepacivirus hominis [11] = experiment: Ratio of IC50 for Hepatitis C virus subtype 1a H77 NS5B Cdelta21 polymerase to IC50 for Hepatitis C virus genotype 1b Con1 NS5B Cdelta21 polymerase
[12] = system: Hepatitis C virus genotype 2; experiment: Inhibition of Hepatitis C virus genotype 2 NS5B Cdelta21 polymerase up to 10 uM
[13] = system: Hepatitis C virus genotype 3; experiment: Inhibition of Hepatitis C virus genotype 3 NS5B Cdelta21 polymerase up to 10 uM
[14] = system: Hepatitis C virus genotype 4; experiment: Inhibition of Hepatitis C virus genotype 4 NS5B Cdelta21 polymerase up to 10 uM
[15] = Hepatitis C virus, Con1, Huh-7, read-out: EC50

Compound | IC50 [1] [µM] | CC50 at 72 h [3] [µM] | other results
CSCc1nccc(N2CCN(c3cc(C(C)C)ccc3NC(=O)c3cccnc3C)CC2)n1 | 0.027 | 19 | EC50 (Hepatitis C virus [2]; [15]): 2.2 µM
Cc1nc(Br)sc1C(=O)Nc1ccc(C(C)C)cc1N1CCN(c2cnccn2)CC1 | 3 | > 10 | EC50 (Hepatitis C virus [2]; [15]): > 10 µM
CC(C)c1ccc(NC(=O)c2cccnc2)c(N2CCN(C(=O)Nc3ccccc3)CC2)c1 | > 100 |  | 
CC(C)c1ccc(NC(=O)c2cnc3[nH]ccc3c2)c(N2CCN(c3cnccn3)CC2)c1 | > 20 |  | 
CC(C)(C)CC[C@@]1(C)CC(C2=NS(=O)(=O)c3cc(NS(C)(=O)=O)ccc3N2)=C(O)c2ccccc21 |  |  | Ratio IC50 (Hepatitis C virus [4]): 1; Ratio IC50 (Hepatitis C virus [5]): 3; Ratio IC50 (Hepatitis C virus [6]): 1; Ratio IC50 (Hepatitis C virus [7]): 100; Ratio IC50 (Hepatitis C virus [8]): 1; Ratio IC50 (Hepatitis C virus [9]): 1; Ratio IC50 (Hepacivirus hominis [10]): 1; Ratio IC50 (Hepacivirus hominis [11]): 1; inhibition [12]: inactive; inhibition [13]: inactive; inhibition [14]: inactive
CC(C)c1ccc(NC(=O)c2cccnc2)c(N2CCN(C(=O)CN(C)C)CC2)c1 | > 200 |  | 
CC(C)c1ccc(NC(=O)C2CCCNC2)c(N2CCN(c3cnccn3)CC2)c1 (stereo not drawn) | > 200 |  | 
O=C(Nc1ccc(Br)cc1N1CCN(c2cnccn2)CC1)c1cccnc1 | > 20 |  | 
O=C(Nc1ccc(C2CC2)cc1N1CCN(c2cnccn2)CC1)c1cccnc1 | 12 |  | 
CCOC(=O)c1ccc(NC(=O)c2cccnc2)c(N2CCN(c3cnccn3)CC2)c1 | > 5 |  | 
CC(C)c1ccc(NC(=O)c2cccnc2)c(N2CCN(c3nsc(Cl)n3)CC2)c1 | 5 | > 10 | EC50 (Hepatitis C virus [2]; [15]): > 10 µM
CC(C)c1ccc(NC(=O)C2CCOCC2)c(N2CCN(c3cnccn3)CC2)c1 | > 20 |  | 
CC(C)c1ccc(NC(=O)c2cccnc2)c(N2CCN(c3ccncn3)CC2)c1 | 0.56 | 27 | EC50 (Hepatitis C virus [2]; huh-7): ND(toxic)
Cc1c(F)cc(C(=O)Nc2ccc(C(C)C)cc2N2CCN(c3cnccn3)CC2)cc1F | 5.6 | > 50 | EC50 (Hepatitis C virus [2]; [15]): > 50 µM
CC(C)c1ccc(NC(=O)c2cccnc2)c(N2CCN(C(=O)OC(C)(C)C)CC2)c1 | > 200 |  | 
Cc1c(F)ccc(F)c1C(=O)Nc1ccc(C(C)C)cc1N1CCN(c2cnccn2)CC1 | 54 | 11 | EC50 (Hepatitis C virus [2]; huh-7): ND(toxic)
CNCC(=O)N1CCN(c2cc(C(C)C)ccc2NC(=O)c2cccnc2)CC1 | > 200 |  | 

Compound | IC50 [1] [µM] | CC50 at 72 h [3] [µM] | other results
Cc1ccnc(N2CCN(c3cc(C(C)C)ccc3NC(=O)c3cccnc3)CC2)n1 | 1.5 | 14 | EC50 (Hepatitis C virus [2]; huh-7): ND(toxic)
CC(C)c1ccc(NC(=O)c2ccnc(NC(=O)C(C)(C)C)c2)c(N2CCN(c3cnccn3)CC2)c1 | > 20 |  | 
CC(C)c1ccc(NC(=O)c2cnc3ccccc3c2)c(N2CCN(c3cnccn3)CC2)c1 | 6.7 | 6 | EC50 (Hepatitis C virus [2]; [15]): 1.8 µM
CC(C)c1ccc(NC(=O)c2cccnc2)c(N2CCN(S(C)(=O)=O)CC2)c1 | > 200 |  | 
Cc1cncc(N2CCN(c3cc(C(C)C)ccc3NC(=O)c3cccnc3)CC2)n1 | 0.5 | 23 | EC50 (Hepatitis C virus [2]; huh-7): ND(toxic)
CC(C)c1ccc(NC(=O)C2CCOC2)c(N2CCN(c3cnccn3)CC2)c1 (stereo not drawn) | 20 |  | 
Cc1cnc(N2CCN(c3cc(C(C)C)ccc3NC(=O)c3cccnc3)CC2)s1 | 15 |  | 
Cc1nccc(N2CCN(c3cc(C(C)C)ccc3NC(=O)c3cccnc3)CC2)n1 | 0.16 | 25 | EC50 (Hepatitis C virus [2]; huh-7): ND(toxic)
Cc1csc(N2CCN(c3cc(C(C)C)ccc3NC(=O)c3cccnc3)CC2)n1 | 3.9 | 27 | EC50 (Hepatitis C virus [2]; [15]): 6 µM
CC(C)c1ccc(NC(=O)c2cccnc2)c(N2CCN(c3ncccn3)CC2)c1 | 2.3 | 37 | EC50 (Hepatitis C virus [2]; huh-7): ND(toxic)
CC(C)c1ccc(NC(=O)c2cccnc2)c(N2CCN(c3ccccn3)CC2)c1 | 7.3 | > 50 | EC50 (Hepatitis C virus [2]; [15]): > 50 µM
CC(C)c1ccc(NC(=O)c2cccnc2)c(N2CCN(c3nccs3)CC2)c1 | 2.5 | > 50 | EC50 (Hepatitis C virus [2]; [15]): > 50 µM
CC(C)c1ccc(NC(=O)c2cccnc2)c(N2CCN(c3cncc(-c4ccccc4)n3)CC2)c1 | 17 |  | 
Cc1c(F)cc(F)cc1C(=O)Nc1ccc(C(C)C)cc1N1CCN(c2cnccn2)CC1 | 0.54 | 20 | EC50 (Hepatitis C virus [2]; huh-7): ND(toxic)
Cc1nc(N(C)C)sc1C(=O)Nc1ccc(C(C)C)cc1N1CCN(c2cnccn2)CC1 | 10 | > 10 | EC50 (Hepatitis C virus [2]; [15]): 6.9 µM
CNC(=O)c1c(-c2ccc(F)cc2)oc2cc(N(CCO)S(C)(=O)=O)c(C3CC3)cc12 [NESBUVIR] |  |  | Ratio IC50 (Hepatitis C virus [4]): 3; Ratio IC50 (Hepatitis C virus [5]): 50; Ratio IC50 (Hepatitis C virus [6]): 1.5; Ratio IC50 (Hepatitis C virus [7]): 1; Ratio IC50 (Hepatitis C virus [8]): 1; Ratio IC50 (Hepatitis C virus [9]): 1; Ratio IC50 (Hepacivirus hominis [10]): 6; Ratio IC50 (Hepacivirus hominis [11]): 1; inhibition [12]: inactive; inhibition [13]: inactive; inhibition [14]: inactive
CC(C)c1ccc(NC(=O)c2cccnc2)c(N2CCN(c3cncc(C4CC4)n3)CC2)c1 | 1 | 1 | EC50 (Hepatitis C virus [2]; huh-7): ND(toxic)

More lines, main results first:

IC50 [1] [µM] | Compound | CC50 at 72 h [3] [µM] | other results
2.2 | CC(C)c1ccc(NC(=O)c2cccnc2F)c(N2CCN(c3cnccn3)CC2)c1 | 17 | EC50 (Hepatitis C virus [2]; huh-7): ND(toxic)
14 | Cc1ccc(C(=O)Nc2ccc(C(C)C)cc2N2CCN(c3cnccn3)CC2)cn1 | 11 | EC50 (Hepatitis C virus [2]; huh-7): ND(toxic)
0.58 | Cc1ncsc1C(=O)Nc1ccc(C(C)C)cc1N1CCN(c2cnccn2)CC1 | 25 | EC50 (Hepatitis C virus [2]; huh-7): ND(toxic)
> 200 | C=C(C)c1ncccc1C(=O)Nc1ccc(C(C)C)cc1N1CCN(c2cnccn2)CC1 |  | 
2.3 | Cc1cncc(C(=O)Nc2ccc(C(C)C)cc2N2CCN(c3cnccn3)CC2)c1 | 13 | EC50 (Hepatitis C virus [2]; huh-7): ND(toxic)
3 | CC(C)c1ccc(NC(=O)c2cccnc2)c(N2CCN(c3cnccn3)CC2)c1 | 54 | EC50 (Hepatitis C virus [2]; [15]): 20 µM
> 200 | CC(C)c1ccc(NC(=O)c2cccnc2-c2ccccc2)c(N2CCN(c3cnccn3)CC2)c1 | 15 | EC50 (Hepatitis C virus [2]; huh-7): ND(toxic)
2.3 | CC(C)c1ccc(NC(=O)c2cccnc2C(F)(F)F)c(N2CCN(c3cnccn3)CC2)c1 | 4.5 | EC50 (Hepatitis C virus [2]; huh-7): ND(toxic)
> 20 | CC(C)c1ccc(NC(=O)c2cnccc2C(F)(F)F)c(N2CCN(c3cnccn3)CC2)c1 |  | 
15 | Cc1occc1C(=O)Nc1ccc(C(C)C)cc1N1CCN(c2cnccn2)CC1 |  | 
> 20 | COc1ncccc1C(=O)Nc1ccc(C(C)C)cc1N1CCN(c2cnccn2)CC1 |  | 
2 | CC(C)c1ccc(NC(=O)c2cccnc2C2CC2)c(N2CCN(c3cnccn3)CC2)c1 | 21 | EC50 (Hepatitis C virus [2]; huh-7): ND(toxic)
7 | CC(C)c1ccc(NC(=O)c2ccsc2)c(N2CCN(c3cnccn3)CC2)c1 | 28 | EC50 (Hepatitis C virus [2]; [15]): 6.5 µM
14 | Cc1ncoc1C(=O)Nc1ccc(C(C)C)cc1N1CCN(c2cnccn2)CC1 |  | 
46 | CC(C)c1ccc(NC(=O)c2cccc(O)n2)c(N2CCN(c3cnccn3)CC2)c1 | 17 | EC50 (Hepatitis C virus [2]; huh-7): ND(toxic)
> 20 | CC(C)c1ccc(NC(=O)c2ccccn2)c(N2CCN(c3cnccn3)CC2)c1 |  | 
> 200 | Cc1n[nH]cc1C(=O)Nc1ccc(C(C)C)cc1N1CCN(c2cnccn2)CC1 |  | 
> 20 | Cc1cnc(C(=O)Nc2ccc(C(C)C)cc2N2CCN(c3cnccn3)CC2)cn1 |  | 
> 200 | CC(C)c1ccc(NC(=O)c2cccnc2O)c(N2CCN(c3cnccn3)CC2)c1 |  | 
> 20 | CC(C)c1ccc(NC(=O)c2ccc(C(F)(F)F)nc2)c(N2CCN(c3cnccn3)CC2)c1 |  | 
> 20 | CC(C)c1ccc(NC(=O)c2cncnc2)c(N2CCN(c3cnccn3)CC2)c1 |  | 
1 | CC(C)c1ccc(NC(=O)c2cccnc2N)c(N2CCN(c3cnccn3)CC2)c1 | 30 | EC50 (Hepatitis C virus [2]; huh-7): ND(toxic)
> 200 | Cc1nocc1C(=O)Nc1ccc(C(C)C)cc1N1CCN(c2cnccn2)CC1 |  | 
> 20 | CC(C)c1ccc(NC(=O)c2ccnnc2)c(N2CCN(c3cnccn3)CC2)c1 |  | 
13 | Cc1oncc1C(=O)Nc1ccc(C(C)C)cc1N1CCN(c2cnccn2)CC1 |  | 
0.1 | Cc1ncccc1C(=O)Nc1ccc(C(C)C)cc1N1CCN(c2ccncn2)CC1 | 20 | EC50 (Hepatitis C virus [2]; [15]): 1.1 µM
